Experimental data as given in ChEMBL document CHEMBL4359929, “Piperidine and piperazine inhibitors of fatty acid amide hydrolase targeting excitotoxic pathology” (Bioorg Med Chem, 2019).
The source made the active and inactive calls. The calls are words filed in the database; no cut-off is given here.

Key:
[1] = target: T1, Fatty-acid amide hydrolase 1 (Homo sapiens, UniProt O00519); assay: Inhibition of human recombinant MBP-tagged FAAH expressed in Escherichia coli cells using AAMCA as substrate incubated for 15 mins followed by substrate addition and measured after every 20 mins for 4 hrs by fluorescence based assay
T1 sequence (O00519 whole entry): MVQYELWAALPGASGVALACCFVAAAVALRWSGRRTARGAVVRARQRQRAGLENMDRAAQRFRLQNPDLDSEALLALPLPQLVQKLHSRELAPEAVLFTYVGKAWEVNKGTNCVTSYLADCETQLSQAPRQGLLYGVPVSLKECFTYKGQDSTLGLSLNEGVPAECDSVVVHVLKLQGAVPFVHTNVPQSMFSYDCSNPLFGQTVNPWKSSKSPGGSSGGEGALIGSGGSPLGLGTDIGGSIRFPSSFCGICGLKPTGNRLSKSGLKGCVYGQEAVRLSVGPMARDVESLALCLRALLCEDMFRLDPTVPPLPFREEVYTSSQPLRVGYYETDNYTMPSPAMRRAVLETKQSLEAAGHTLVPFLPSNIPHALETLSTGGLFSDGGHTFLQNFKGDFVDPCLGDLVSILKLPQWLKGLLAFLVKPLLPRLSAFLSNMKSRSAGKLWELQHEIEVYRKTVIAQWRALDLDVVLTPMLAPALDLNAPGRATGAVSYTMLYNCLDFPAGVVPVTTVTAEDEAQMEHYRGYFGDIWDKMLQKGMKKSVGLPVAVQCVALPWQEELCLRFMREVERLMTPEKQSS
Procedure, shortened: (§1)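 Fluorescent enzyme assay in throughput format. Human recombinant FAAH or purified rat FAAH used arachidonoyl 7-amino-4-methylcoumarin amide as substrate; human recombinant MGL was run by a similar fluorometric procedure.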

Monoglyceride lipase = target: T2, Monoglyceride lipase (Homo sapiens, UniProt Q99685); assay: Inhibition of human recombinant His-tagged MGL expressed in Escherichia coli BL21 DE3 cells using AHMMCE as substrate preincubated with enzyme for 15 mins followed by substrate addition and measured after every 15 mins for 3 hrs by fluorescence based assay; procedure, shortened: as §1
T2 sequence (Q99685 whole entry): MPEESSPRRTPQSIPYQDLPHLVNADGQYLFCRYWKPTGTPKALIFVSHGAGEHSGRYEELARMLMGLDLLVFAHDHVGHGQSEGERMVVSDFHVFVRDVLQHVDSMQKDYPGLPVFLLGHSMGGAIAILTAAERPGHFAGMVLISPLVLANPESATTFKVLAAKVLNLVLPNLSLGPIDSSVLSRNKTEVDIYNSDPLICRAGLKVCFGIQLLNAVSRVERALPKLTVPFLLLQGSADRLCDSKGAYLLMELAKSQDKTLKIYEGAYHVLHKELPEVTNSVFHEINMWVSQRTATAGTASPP

[2] = target: T3, Fatty-acid amide hydrolase 1 (Rattus norvegicus) (UniProt P97612); assay: Inhibition of FAAH in rat brain membrane at 1 to 10 uM incubated for 30 mins followed by incubation with FP-Rh probe for 45 mins by ABPP assay; format: cell membranes
T3 sequence (whole entry): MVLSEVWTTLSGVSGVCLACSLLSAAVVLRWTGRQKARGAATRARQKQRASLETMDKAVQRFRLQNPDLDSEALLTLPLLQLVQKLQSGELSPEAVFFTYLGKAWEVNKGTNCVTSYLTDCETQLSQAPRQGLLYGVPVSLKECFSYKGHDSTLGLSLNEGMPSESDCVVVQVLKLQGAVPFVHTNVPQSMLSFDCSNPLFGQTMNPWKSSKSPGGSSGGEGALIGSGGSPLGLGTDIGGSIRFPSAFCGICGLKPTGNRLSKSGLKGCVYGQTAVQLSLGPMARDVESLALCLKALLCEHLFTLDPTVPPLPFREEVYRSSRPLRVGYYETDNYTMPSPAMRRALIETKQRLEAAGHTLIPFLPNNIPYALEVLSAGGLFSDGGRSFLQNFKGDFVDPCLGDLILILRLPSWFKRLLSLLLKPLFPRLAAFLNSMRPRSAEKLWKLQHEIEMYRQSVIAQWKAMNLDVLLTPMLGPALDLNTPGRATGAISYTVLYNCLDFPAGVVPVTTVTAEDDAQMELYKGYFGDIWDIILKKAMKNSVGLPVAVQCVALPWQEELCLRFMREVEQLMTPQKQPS
Procedure, shortened: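 Gel-based competitive ABPP on rat brain membrane homogenates (10 mg/mL protein). Compound at 1 and 10 μM or DMSO for 30 min at room temperature, then 10 μM rhodamine-tagged fluorophosphonate probe for 45 min at room temperature. FAAH was run with a reference FAAH inhibitor at 10 μM as positive control. Serine hydrolase labelling read by in-gel fluorescence.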

[3] = Stability in human liver microsomes assessed as half life; format: ADME, Microsome
Procedure, shortened: (§2)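 Stability assessed as half-life in human, rat and mouse plasma and gastric fluid, and in human, rat and mouse liver microsomal preparations.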

[4] = Stability in rat liver microsomes assessed as half life; format: ADME, Microsome; procedure, shortened: as §2
[5] = Stability in mouse liver microsomes assessed as half life; format: ADME, Microsome; procedure, shortened: as §2
[6] = Stability in human plasma assessed as half life; format: ADME, cell-free; procedure, shortened: as §2
[7] = Stability in rat plasma assessed as half life; format: ADME, cell-free; procedure, shortened: as §2
[8] = Stability in human gastric fluid assessed as half life; format: ADME, tissue-based, Gastric juice; procedure, shortened: as §2
[9] = Stability in mouse gastric fluid assessed as half life; format: ADME, tissue-based, Gastric juice; procedure, shortened: as §2
Hippocampus [10] = assay: (§3) Neuroprotective activity against Sprague-Dawley rat hippocampus assessed as decrease in KA-induced excitotoxicity by measuring increase in GluR1 level at 3 to 30 uM preincubated for 1 hr followed by KA stimulation for 2 hrs in continued presence of compound followed by KA wash out and then further incubation with compound for 24 hrs by immunoblot analysis; format: functional, tissue-based
Procedure, shortened: (§4)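 Sprague-Dawley rat hippocampal slices (400 μm, postnatal day 12) cultured 18–20 days at 37 °C, 5% CO2. Pretreated 60 min with 3–30 μM compound or 0.1% DMSO, then 60 μM kainic acid for 2 h with compound. Three washouts, then 24 h recovery with 30 μM compound. Harvested in groups of 7–9; GluR1, synaptophysin and synapsin IIb by immunoblot with optical density. Unpaired t-tests.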

Hippocampus [11] = assay: as §3, with “syn IIb” for “GluR1”; format: functional, tissue-based; procedure, shortened: as §4
[12] = target: Cannabinoid receptor 2 (Mus musculus) (UniProt P47936); assay: Displacement of [3H]CP55940 from mouse CB2 receptor expressed in HEK293 cells by competition-equilibrium binding analysis; format: cell-based
Procedure, shortened: (§5)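 HEK293 cell membranes expressing mouse or human CB2; competition-equilibrium binding against [3H]CP-55,940.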

[13] = target: Cannabinoid receptor 2 (Homo sapiens) (UniProt P34972); assay: Displacement of [3H]CP55940 from human CB2 receptor expressed in HEK293 cells by competition-equilibrium binding analysis; format: cell-based; procedure, shortened: as §5
[14] = Selectivity ratio of IC50 for human recombinant His-tagged MGL expressed in Escherichia coli BL21 DE3 cells to IC50 for rat recombinant His/GST-tagged FAAH expressed in Escherichia coli cells by fluorescence based assay
[15] = Selectivity ratio of IC50 for human full length ABHD6 expressed in Escherichia coli cells to IC50 for rat recombinant His/GST-tagged FAAH expressed in Escherichia coli cells by fluorescence based assay
[16] = target: Cannabinoid receptor 1 (Rattus norvegicus) (UniProt P20272); assay: Displacement of [3H]CP55940 from CB1 receptor in rat brain by competition-equilibrium binding analysis
Cannabinoid receptor 1 (Rattus norvegicus), sequence (P20272 whole entry, looked up): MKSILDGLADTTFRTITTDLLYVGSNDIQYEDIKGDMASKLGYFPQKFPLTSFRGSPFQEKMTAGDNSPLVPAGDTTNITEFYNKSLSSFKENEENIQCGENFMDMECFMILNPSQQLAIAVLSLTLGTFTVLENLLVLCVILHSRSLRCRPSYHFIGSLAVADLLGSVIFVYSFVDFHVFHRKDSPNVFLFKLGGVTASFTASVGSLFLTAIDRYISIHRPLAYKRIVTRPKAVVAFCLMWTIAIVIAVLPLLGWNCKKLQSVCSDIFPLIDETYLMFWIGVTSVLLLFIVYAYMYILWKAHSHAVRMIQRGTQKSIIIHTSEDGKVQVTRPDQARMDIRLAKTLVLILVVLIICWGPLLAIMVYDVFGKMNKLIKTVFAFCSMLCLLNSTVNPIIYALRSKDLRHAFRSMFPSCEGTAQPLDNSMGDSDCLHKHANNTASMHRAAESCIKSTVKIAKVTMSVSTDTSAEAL

Cannabinoid receptor 2 (Mus musculus), sequence (P47936 whole entry): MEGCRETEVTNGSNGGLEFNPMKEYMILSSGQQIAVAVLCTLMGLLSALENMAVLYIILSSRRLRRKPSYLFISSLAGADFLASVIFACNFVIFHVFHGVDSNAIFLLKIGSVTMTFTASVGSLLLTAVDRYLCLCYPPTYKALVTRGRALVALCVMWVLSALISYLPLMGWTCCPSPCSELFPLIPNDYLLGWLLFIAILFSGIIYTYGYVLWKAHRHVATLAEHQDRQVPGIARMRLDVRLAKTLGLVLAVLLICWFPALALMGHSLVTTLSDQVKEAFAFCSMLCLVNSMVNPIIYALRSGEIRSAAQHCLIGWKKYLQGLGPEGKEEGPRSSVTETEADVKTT
Cannabinoid receptor 2 (Homo sapiens), sequence (P34972 whole entry): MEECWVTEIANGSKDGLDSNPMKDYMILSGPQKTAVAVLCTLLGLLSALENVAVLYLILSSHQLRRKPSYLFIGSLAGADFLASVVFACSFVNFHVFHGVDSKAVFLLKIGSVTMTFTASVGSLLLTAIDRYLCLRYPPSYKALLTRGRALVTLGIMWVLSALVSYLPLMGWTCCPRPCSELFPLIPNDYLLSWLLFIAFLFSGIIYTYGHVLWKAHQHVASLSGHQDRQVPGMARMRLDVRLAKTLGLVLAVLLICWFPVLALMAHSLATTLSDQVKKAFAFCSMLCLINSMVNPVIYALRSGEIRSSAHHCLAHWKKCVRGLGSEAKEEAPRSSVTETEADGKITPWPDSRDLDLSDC

| Structure (SMILES) | IC50 [1] [µM] | IC50 (Monoglyceride lipase) [µM] | inhibition [2] [%] | half-life [3] [min] | half-life [4] [min] | half-life [5] [min] | half-life [6] [min] | half-life [7] [min] | half-life [8] [min] | half-life [9] [min] | inhibition (Hippocampus [10]) | inhibition (Hippocampus [11]) | Activity [12] | Activity [13] | Ratio IC50 [14] | Ratio IC50 [15] | Activity [16] |
| --- | --- | --- | --- | --- | --- | --- | --- | --- | --- | --- | --- | --- | --- | --- | --- | --- | --- |
| O=C(Oc1cccc(N2CCS(=O)(=O)CC2)c1)N1CCC(c2ccc(N3CCC3)cc2)CC1 | 0.0079 | > 1 | 100 | 15 to 25 | 15 to 25 | 15 to 25 | > 60 | > 60 | > 60 | > 60 | Active | Active | inactive | inactive | > 1000 | > 1000 | inactive |
| C[C@@H]1CN(c2ccc(F)cc2)CCN1C(=O)Oc1cccc(N2CCS(=O)(=O)CC2)c1 | 0.0117 | > 1 | 100 | 15 to 25 | 15 to 25 | 15 to 25 | > 60 | > 60 | > 60 | > 60 | Active | Active | inactive | inactive | > 1000 | > 1000 | inactive |
